From PMC2114648 (The Journal of Cell Biology, 1987)
Where “and” joins values, the source holds several entries; their conditions need not be identical. Equal values may be shown once. Read-outs that look alike come from different tables or passages of the source.

Key:
[1] = Diffusion across nitrocellulose filter of empty chambers; assay type: in vitro ADME; settings: empty chamber, nitrocellulose filter without cells; 2 h; ~50,000 cpm tracer
[2] = tested on: MDCK cells; assay type: in vitro ADME, canine
Method in brief: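 MDCK monolayers on nitrocellulose Millicell filters, 5–7 d after plating (1.8–2.0×10^6 cells/well at confluence). Both sides washed with PBS pH 7.4. Chloramine-T-iodinated EGF tracer added to one side at 4°C, then held at 4, 15 or 37°C, with [14C]inulin (50,000 cpm) as leak marker. In a second format, tracer was bound basally 2.5 h at 4°C, washed, and moved to 37°C. Triplicate wells, mean ± SD.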

[3] = biological target: T1, EGF receptor on MDCK cells (Canis lupus familiaris, UniProt A0A8I3RYJ5); assay type: binding, canine; settings: for EGF bound, % of the total tracer added: 4 C, 50,000 cpm [125I]EGF
Method in brief: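 Confluent MDCK filter monolayers (1.8–2.0×10^6 cells/well) washed three times with cold PBS. Hepes buffer (50 mM Hepes, 1% BSA, pH 7.4) added both sides. 50,000 cpm [125I]EGF (194 µCi/µg) plus unlabeled EGF 1–200 ng/ml applied to apical or basal side. Incubated 6 h at 4°C, then washed. Filters excised and gamma-counted. Scatchard analysis.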

[4] = biological target: T1, EGF receptor on MDCK cells; assay type: cell-based, canine
Method in brief: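 MDCK monolayers on 0.45-µm nitrocellulose filter chambers, used 5–7 d after plating. Hepes buffer pH 7.4. 50,000 cpm (0.137 ng) chloramine-T-iodinated EGF plus 50,000 cpm [14C]inulin leakage marker added apically or basally. Opposite side sampled every 30 min with buffer replacement. Cumulative counts expressed as % of tracer added. Antibody 1:100 preincubated basally 60 min at 37°C, sampled over 4.5 h. Triplicate wells.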

[5] = tested on: insulin receptors on MDCK cells; assay: [125I]insulin binding to basal or apical surface of MDCK cells; parameters: species or system canine; settings: Hepes buffer, 15 C

## epidermal growth factor [EGF]
[1]
  Diffusion across the membrane, % of the total added: 22%
[2]; 4 C versus 37 C, mean of triplicate wells
  Transport of EGF basal-to-apical at 4 C (in words): even further decreased
[2]; 15 C versus 37 C, mean of triplicate wells
  Transport of EGF basal-to-apical at 15 C (in words): markedly decreased
[2]; MDCK monolayer
  Transport in the apical-to-basal direction (in words): No transport
[2]; pre-bound tracer on basal surface, warmed from 4 C to 37 C
  Time to appearance of EGF at the apical surface after warming: ≤ 15 min
[3]; apical surface of MDCK cells
  EGF bound, % of the total tracer added: < 1% and 0.8%
[3]; basal surface of MDCK cells, binding maximal within 4 h
  EGF bound, % of the total tracer added: 6.5% and ~ 6%
[3]; basal surface of MDCK cells, 6 h at 4 C, competition with [125I]EGF
  Concentration of cold EGF that inhibited binding by 50%: 5 ng/mL
[4]; 0.85 nM (5 ng/ml) unlabeled EGF
  Effect of unlabeled EGF on transport of tracer EGF, basal-to-apical: substantial de- crease
[4]; 110 nM cold EGF
  Effect of unlabeled EGF on transcytosis of labeled EGF, apical-to-basal: no effect
[4]; 110 nM unlabeled EGF
  Effect of unlabeled EGF on transcytosis of labeled EGF, basal-to-apical: completely inhibited

## insulin
[2]; MDCK monolayer, basal-to-apical and apical-to-basal
  Transport in either direction (in words): not observed
[5]
  Binding of insulin: failed to detect binding
